ABHD4 inh: ABHD4 (mouse) inhibition, primary FP screen; inhibition, % at 8.92 µM; purified mABHD4, FP-Rh probe fluorescence polarization; Q8VD66; 0.54% of 370,000 active;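 active = inhibition exceeding the mean over every tested compound plus 3 SD, cut at about 30% in these data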;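 note: 0% = plate median of compound wells and 100% = S159A mutant with DMSO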
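Assay system: wild-type mouse ABHD4 protein; compound: single nominal dose of 8.92 µM, 0.89% DMSO final; schedule: 45 min + 60 min at 25 °C; measured by: FP readout, ex 525 nm / em 598 nm; evaluation: % inhibition of FP-Rh probe binding versus controls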
SIAE primary: inhibitors of human sialic acid acetylesterase SIAE | SIAE FP-Rh probe binding, fluorescence polarization | inhibition, % at 9.66 µM | 0.69% of 370,000 active | AID 1053197;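 active = inhibition above a cutoff: mean of compounds within the control limits plus 3 SD of those, cut at about 17% in these data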;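 note: 0% = plate median of compound wells and 100% = probe without SIAE protein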
HTRA1 inh: inhibitors of human serine peptidase HTRA1 | Q92743 | recombinant HTRA1, FP-rhodamine activity-based probe, fluorescence polarization | inhibition, % at 5.96 µM | 0.5% of 340,000 active; in the data active = inhibition above about 36%;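 note: 0% = enzyme with DMSO and 100% = wells lacking enzyme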
Tn7 DDE FP: disrupts Tn7 cyclic peptide binding to fibrin D-Dimer-E complex. AID 720508. FP displacement of FITC-Tn7 peptide from fibrin DD(E); 0% = median of compound wells per plate. inhibition, % at 8.3 µM. P02675. 0.13% of 370,000 active;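 active = inhibition above the mean of compounds falling within the control limits plus 3 SD of them, cut at about 14% in these data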;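 note: 0% = plate median of compound wells and 100% = 10 µM Aha-Tn7 peptide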
Target sequence (P02675 whole entry, looked up): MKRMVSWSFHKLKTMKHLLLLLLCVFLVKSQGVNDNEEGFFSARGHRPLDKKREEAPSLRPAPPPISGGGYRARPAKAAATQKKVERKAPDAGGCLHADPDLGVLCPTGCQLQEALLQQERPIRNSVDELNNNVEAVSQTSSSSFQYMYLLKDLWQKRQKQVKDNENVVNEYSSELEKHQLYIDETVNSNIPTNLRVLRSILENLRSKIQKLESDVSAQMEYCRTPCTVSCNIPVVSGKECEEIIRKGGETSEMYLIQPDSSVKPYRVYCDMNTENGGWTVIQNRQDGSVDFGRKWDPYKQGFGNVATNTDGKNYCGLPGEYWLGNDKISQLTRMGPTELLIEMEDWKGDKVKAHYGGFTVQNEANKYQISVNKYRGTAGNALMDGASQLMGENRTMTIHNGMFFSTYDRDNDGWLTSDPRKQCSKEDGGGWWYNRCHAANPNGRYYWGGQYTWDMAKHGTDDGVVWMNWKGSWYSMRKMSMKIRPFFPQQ
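Assay system: Fibrin-DD(E) protein isolated from polymerized human fibrin clots; read-out basis: percent inhibition; medium: Tris/NaCl/CaCl2 buffer, pH 7.8; signal: FP measurement; incubation: 10 min plus 3 h, room temperature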
Tn6 DDE FP: inhibitors of Tn6 peptide binding to human fibrin DD(E). P02675. Fibrin DD(E) TRITC-Tn6 fluorescence polarization displacement. inhibition, % at 8.3 µM. 0.21% of 370,000 active;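 active = inhibition above a per-campaign cutoff: mean of compounds within control limits plus 3 SD, cut at about 15% in these data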;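 note: 0% = median of all compound wells on the plate and 100% = blocking peptide control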
TCR CD3 inh: human TCR-CD3 binding inhibition. TAMRA-labeled TCR probe fluorescence, biochemical. inhibition, % at 9.4 µM. 0.37% of 360,000 active. AID 651800;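 note: recombinant mutant TCR 2C K166C tagged with TAMRA read by polarization; 0% = receptor in buffer alone and 100% = receptor with positive control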
BSA TAMRA ctr: counter-screen for TCR-CD3 interaction inhibitors: BSA probe | shares compounds with TCR CD3 inh | TAMRA-labeled BSA probe fluorescence counterscreen | inhibition, % at 9.4 µM | 10% of 1,200 active; in the data active = inhibition above about 23%;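 note: 0% = buffer low control and 100% = reference high control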
TCR-CD3 conf: confirmation of human TCR-CD3 interaction inhibitors. 48% of 1,200 active. inhibition, % at 9.4 µM. TAMRA-labeled TCR probe fluorescence binding assay. shares compounds with TCR CD3 inh
Tn6 DDE ctr: DD(E)-Tn6 binding inhibition, counter-screen; inhibition, % at 8.3 µM; Fibrin DD(E), TRITC-Tn6 fluorescence polarization displacement; 0% = median of compound wells, not DMSO; shares compounds with Tn6 DDE FP; 2% of 680 active;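 active = inhibition above the mean of test compounds lying between the control limits plus 3 SD of those, cut at about 14% in these data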;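 note: 0% = median of compound wells and 100% = wells with Aha-Tn7 blocking peptide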
Tn6 DDE conf: DD(E)-Tn6 binding inhibition, FP confirmation. shares compounds with Tn6 DDE FP. FP displacement of TRITC-Tn6 peptide from DD(E); 0% = per-plate median of test wells. inhibition, % at 8.3 µM. 10% of 680 active. AID 720631;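 active = inhibition above the mean of compounds lying within the control limits plus 3 SD, cut at about 16% in these data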;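 note: 100% = high control wells holding a competing inhibitor peptide at 10 µM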
mABHD4 conf: confirmation of mouse ABHD4 inhibitors; shares compounds with ABHD4 inh; 55% of 1,800 active; inhibition, % at 8.92 µM; purified mABHD4, FP-Rh probe fluorescence polarization;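 active = mean inhibition across replicates above the hit cutoff set in the primary screen, cut at about 30% in these data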;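 note: 0% = wild-type ABHD4 with DMSO and 100% = catalytically dead S159A mutant with DMSO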
* marks the source's active call; other numbers are inactive results. Compounds with a hit are over-represented: about 1.8% of the library has one in this group of screens. Cut-off read from the data, not from the text of the source, unless noted: active = inhibition above about 19%; inactive = the rest.

How did c1cc(-c2ccoc2)n2ccnc2c1 do in these assays?
ABHD4 inh: 50*; SIAE primary: 15; Tn7 DDE FP: 8; Tn6 DDE FP: 23*; TCR CD3 inh: 25*; BSA TAMRA ctr: 19; TCR-CD3 conf: 16; Tn6 DDE ctr: -7; Tn6 DDE conf: -7; mABHD4 conf: 14

Results for CC(COc1cc(F)cc(C#N)c1)CN1CCC(C(O)(c2ccccc2)c2ccccc2)CC1 (stereo not drawn) ?
ABHD4 inh: 6; SIAE primary: -3; Tn7 DDE FP: -4; Tn6 DDE FP: -6

What do the screens show for `COC(=O)[C@H]1C[C@@]2(C3C=CC=C3)c3ccccc3N[C@H]2N1`?
ABHD4 inh: 3; SIAE primary: -3; Tn7 DDE FP: 0; Tn6 DDE FP: -2

Results for CN(C)c1ncc(C2=C(Cl)C(=O)C(N3CCCC3)=C(Cl)C2=O)s1 ?
ABHD4 inh: 63*; SIAE primary: 25*; HTRA1 inh: 39*; Tn7 DDE FP: 2; Tn6 DDE FP: -4; TCR CD3 inh: 22*; BSA TAMRA ctr: -15; TCR-CD3 conf: 7; mABHD4 conf: 83*

Results for COc1ccc(N2CC(C(=O)Nc3cccc(OC(C)C)c3)CC2=O)cc1 (stereo not drawn) ?
ABHD4 inh: 2; SIAE primary: -4; HTRA1 inh: -4; Tn7 DDE FP: 5; Tn6 DDE FP: 5; TCR CD3 inh: 2

How did Cc1ccc(Cn2ccsc2=NC(=O)COC(=O)c2ccc(NC(=O)CC#N)cc2)cc1 do in these assays?
ABHD4 inh: 2; SIAE primary: -14; HTRA1 inh: -49; Tn7 DDE FP: -4; Tn6 DDE FP: 16*; TCR CD3 inh: 27*; BSA TAMRA ctr: 8; TCR-CD3 conf: 6; Tn6 DDE ctr: -2; Tn6 DDE conf: -16

How did CC1=NN(c2ccccc2)C(=O)C1C=Nc1ccc(N(C)C)cc1 (stereo not drawn) do in these assays?
ABHD4 inh: 39*; SIAE primary: 11; Tn7 DDE FP: -4; Tn6 DDE FP: -2; TCR CD3 inh: 23*; BSA TAMRA ctr: -2; TCR-CD3 conf: 1; mABHD4 conf: 2

Results for COc1cc(OC)c(NC(=O)c2cncn2-c2ccc(F)cc2)cc1Cl ?
ABHD4 inh: 1; SIAE primary: 5; HTRA1 inh: -2; Tn7 DDE FP: -2; Tn6 DDE FP: -3; TCR CD3 inh: -4

Screening data from PubChem.
